Reference: ChEMBL document CHEMBL4368909, “Identification of Dihydrofuro[3,4- d]pyrimidine Derivatives as Novel HIV-1 Non-Nucleoside Reverse Transcriptase Inhibitors with Promising Antiviral Activities and Desirable Physicochemical Properties” (J Med Chem, 2019)
In brackets after ≈: the same amount, converted by molar mass.

Assays:
[1] = test system: Human immunodeficiency virus 1; assay: Antiviral activity against HIV1 harboring reverse transcriptase F227L/V106A double mutant infected in human MT4 cells assessed as reduction in virus-induced cytopathic effect after 5 days by MTT assay; type: functional, organism-based; conditions: Human immunodeficiency virus 1, MT4, 120 h
[2] = test system: Human immunodeficiency virus 1; assay: Antiviral activity against wild type HIV1 3B infected in human MT4 cells assessed as reduction in virus-induced cytopathic effect after 5 days by MTT assay; type: functional, organism-based; conditions: Human immunodeficiency virus 1, 3B, MT4, 120 h
[3] = Aqueous solubility of the compound at pH at 2 by HPLC analysis; type: physicochemical; conditions: buffer, pH 2
Procedure, shortened: (§1)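 Aqueous solubility read by HPLC in buffer at pH 2.0, 7.0 or 7.4.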

[4] = test system: Human immunodeficiency virus 1; assay: Resistance factor, ratio of EC50 for HIV1 harboring reverse transcriptase F227L/V106A double mutant to EC50 for wild type HIV1; type: functional
Procedure, shortened: (§2)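 The resistance factor is the EC50 against the mutant strain divided by the EC50 against wild-type HIV-1. Both were measured in MT-4 cells by MTT read-out of protection from virus-induced cytopathicity.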

[5] = Selectivity ratio of CC50 for human MT4 cells to EC50 for HIV1 harboring reverse transcriptase F227L/V106A double mutant infected in human MT4 cells; type: toxicity, cell-based; conditions: read-out: Ratio CC50/EC50
[6] = test system: Human immunodeficiency virus 1; assay: Antiviral activity against HIV1 harboring reverse transcriptase Y181C mutant infected in human MT4 cells assessed as reduction in virus-induced cytopathic effect after 5 days by MTT assay; type: functional, organism-based; conditions: Human immunodeficiency virus 1, MT4, 120 h
[7] = Selectivity ratio of CC50 for human MT4 cells to EC50 for HIV1 RES056 infected in human MT4 cells; type: toxicity, cell-based; conditions: read-out: Ratio CC50/EC50
[8] = test system: Human immunodeficiency virus 1; assay: Resistance factor, ratio of EC50 for HIV1 harboring reverse transcriptase L100I mutant to EC50 for wild type HIV1; type: functional; procedure, shortened: as §2
[9] = Selectivity ratio of CC50 for human MT4 cells to EC50 for HIV1 harboring reverse transcriptase Y181C mutant infected in human MT4 cells; type: toxicity, cell-based; conditions: read-out: Ratio CC50/EC50
[10] = Selectivity ratio of CC50 for human MT4 cells to EC50 for HIV1 harboring reverse transcriptase K103N mutant infected in human MT4 cells; type: toxicity, cell-based; conditions: read-out: Ratio CC50/EC50
[11] = Aqueous solubility of the compound in FASSIF by HPLC analysis; type: physicochemical; conditions: simulated gi fluid
Procedure, shortened: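 Solubility read by HPLC in fasted state simulated intestinal fluid (FaSSIF).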

[12] = test system: Human immunodeficiency virus 1; assay: Resistance factor, ratio of EC50 for HIV1 harboring reverse transcriptase E138K mutant to EC50 for wild type HIV1; type: functional; procedure, shortened: as §2
[13] = Selectivity ratio of CC50 for human MT4 cells to EC50 for HIV1 harboring reverse transcriptase L100I mutant infected in human MT4 cells; type: toxicity, cell-based; conditions: read-out: Ratio CC50/EC50
[14] = test system: Human immunodeficiency virus 1; assay: Antiviral activity against HIV1 RES056 infected in human MT4 cells assessed as reduction in virus-induced cytopathic effect after 5 days by MTT assay; type: functional, organism-based; conditions: Human immunodeficiency virus 1, RES056, MT4, 120 h
[15] = Aqueous solubility of the compound at pH at 7 by HPLC analysis; type: physicochemical; conditions: buffer, pH 7; procedure, shortened: as §1
[16] = test system: Human immunodeficiency virus 1; assay: Antiviral activity against HIV1 harboring reverse transcriptase L100I mutant infected in human MT4 cells assessed as reduction in virus-induced cytopathic effect after 5 days by MTT assay; type: functional, organism-based; conditions: Human immunodeficiency virus 1, MT4, 120 h
[17] = test system: Human immunodeficiency virus 1; assay: Resistance factor, ratio of EC50 for HIV1 harboring reverse transcriptase K103N mutant to EC50 for wild type HIV1; type: functional; procedure, shortened: as §2
[18] = test system: Human immunodeficiency virus 1; assay: Antiviral activity against HIV1 harboring reverse transcriptase Y188L mutant infected in human MT4 cells assessed as reduction in virus-induced cytopathic effect after 5 days by MTT assay; type: functional, organism-based; conditions: Human immunodeficiency virus 1, MT4, 120 h
[19] = Selectivity ratio of CC50 for human MT4 cells to EC50 for HIV1 harboring reverse transcriptase E138K mutant infected in human MT4 cells; type: toxicity, cell-based; conditions: read-out: Ratio CC50/EC50
[20] = Selectivity ratio of CC50 for human MT4 cells to EC50 for HIV1 harboring reverse transcriptase Y188L mutant infected in human MT4 cells; type: toxicity, cell-based; conditions: read-out: Ratio CC50/EC50
[21] = target: Human immunodeficiency virus type 1 reverse transcriptase (Human immunodeficiency virus 1, UniProt Q72547); assay: Inhibition of recombinant HIV1 reverse transcriptase using (DIG)-dUTP and biotin-labeled dNTPs as substrate after 1 hr by ELISA
[22] = test system: Human immunodeficiency virus 1; assay: Antiviral activity against HIV1 harboring reverse transcriptase E138K mutant infected in human MT4 cells assessed as reduction in virus-induced cytopathic effect after 5 days by MTT assay; type: functional, organism-based; conditions: Human immunodeficiency virus 1, MT4, 120 h
[23] = test system: Human immunodeficiency virus 1; assay: Resistance factor, ratio of EC50 for HIV1 harboring reverse transcriptase Y181C mutant to EC50 for wild type HIV1; type: functional; procedure, shortened: as §2
[24] = test system: Human immunodeficiency virus 2; assay: Antiviral activity against HIV2 ROD infected in human MT4 cells assessed as reduction in virus-induced cytopathic effect after 5 days by MTT assay; conditions: Human immunodeficiency virus 2, ISOLATE ROD, MT4, 120 h
[25] = Selectivity ratio of CC50 for human MT4 cells to EC50 for HIV1 3B infected in human MT4 cells; type: toxicity, cell-based; conditions: read-out: Ratio CC50/EC50
[26] = test system: Human immunodeficiency virus 1; assay: Resistance factor, ratio of EC50 for HIV1 harboring reverse transcriptase Y188L mutant to EC50 for wild type HIV1; type: functional; procedure, shortened: as §2
MT4 = assay: Cytotoxicity against human MT4 cells after 5 days by MTT assay; type: cell-based; conditions: mt4, 120 h
[27] = test system: Human immunodeficiency virus 1; assay: Antiviral activity against HIV1 harboring reverse transcriptase K103N mutant infected in human MT4 cells assessed as reduction in virus-induced cytopathic effect after 5 days by MTT assay; type: functional, organism-based; conditions: Human immunodeficiency virus 1, MT4, 120 h

Cc1cc(C#N)cc(C)c1Oc1nc(NC2CCN(Cc3ccncc3)CC2)nc2c1COC2
EC50 [1]: 0.0105 µM | EC50 [2]: 0.0023 µM | solubility [3]: 0.223 mg/mL (≈ 488 µM) | Ratio EC50 [4]: 4.4 | selectivity ratio [5]: 3580 | EC50 [6]: 0.0049 µM | selectivity ratio [7]: 871 | Ratio EC50 [8]: 1.8 | selectivity ratio [9]: 7630 | selectivity ratio [10]: 31200 | solubility [11]: 0.00857 mg/mL (≈ 18.8 µM) | Ratio EC50 [12]: 2.6 | selectivity ratio [13]: 9040 | EC50 [14]: 0.0431 µM | solubility [15]: 0.0146 mg/mL (≈ 32 µM) | EC50 [16]: 0.0041 µM | Ratio EC50 [17]: 0.5 | EC50 [18]: 0.0078 µM | selectivity ratio [19]: 6020 | selectivity ratio [20]: 4770 | IC50 [21]: 0.056 µM | EC50 [22]: 0.0062 µM | Ratio EC50 [23]: 2.1 | EC50 [24]: 5.12 µM | selectivity ratio [25]: 15900 | Ratio EC50 [26]: 3.3 | CC50 (MT4): 37.6 µM | EC50 [27]: 0.0012 µM

Cc1cc(C#N)cc(C)c1Oc1nc(NC2CCN(Cc3ccc([N+](=O)[O-])cc3)CC2)nc2c1SCC2
EC50 [2]: 0.008 µM | selectivity ratio [7]: 12 | EC50 [14]: 0.495 µM | IC50 [21]: 0.175 µM | EC50 [24]: > 6.18 µM | selectivity ratio [25]: 770 | CC50 (MT4): 6.18 µM

Cc1cc(C#N)cc(C)c1Oc1nc(NC2CCN(Cc3ccc(C(N)=O)cc3)CC2)nc2c1SCC2
EC50 [1]: 0.0365 µM | EC50 [2]: 0.0048 µM | Ratio EC50 [4]: 7.9 | selectivity ratio [5]: 4000 | EC50 [6]: 0.0084 µM | selectivity ratio [7]: 3800 | Ratio EC50 [8]: 3.3 | selectivity ratio [9]: 17300 | selectivity ratio [10]: 28900 | Ratio EC50 [12]: 3.3 | selectivity ratio [13]: 9580 | EC50 [14]: 0.0436 µM | EC50 [16]: 0.0152 µM | Ratio EC50 [17]: 1.1 | EC50 [18]: 0.0221 µM | selectivity ratio [19]: 9520 | selectivity ratio [20]: 6590 | IC50 [21]: 0.066 µM | EC50 [22]: 0.0153 µM | Ratio EC50 [23]: 1.8 | EC50 [24]: > 165 µM | selectivity ratio [25]: 34200 | Ratio EC50 [26]: 4.8 | CC50 (MT4): 165 µM | EC50 [27]: 0.005 µM

Cc1cc(C#N)cc(C)c1Oc1nc(NC2CCN(Cc3ccc(S(N)(=O)=O)cc3)CC2)nc2c1CCC2
EC50 [1]: 0.0356 µM | EC50 [2]: 0.0011 µM | Ratio EC50 [4]: 32.3 | EC50 [6]: 0.0142 µM | Ratio EC50 [8]: 5.3 | Ratio EC50 [12]: 38.4 | EC50 [14]: 0.0258 µM | EC50 [16]: 0.0059 µM | Ratio EC50 [17]: 10 | EC50 [18]: 0.014 µM | IC50 [21]: 0.091 µM | EC50 [22]: 0.0423 µM | Ratio EC50 [23]: 12.9 | EC50 [24]: 58.3 µM | Ratio EC50 [26]: 12.7 | CC50 (MT4): > 234 µM | EC50 [27]: 0.011 µM

Cc1cc(C#N)cc(C)c1Oc1nc(NC2CCN(Cc3ccc(S(C)(=O)=O)cc3)CC2)nc2c1SCC2
EC50 [2]: 0.0059 µM | selectivity ratio [7]: 257 | EC50 [14]: 0.0466 µM | IC50 [21]: 0.13 µM | EC50 [24]: 13.5 µM | selectivity ratio [25]: 2020 | CC50 (MT4): 11.9 µM

Cc1cc(C#N)cc(C)c1Oc1nc(NC2CCN(Cc3ccc([N+](=O)[O-])cc3)CC2)nc2c1CSC2
EC50 [2]: 0.0115 µM | selectivity ratio [7]: 24 | EC50 [14]: 1.14 µM | IC50 [21]: 0.129 µM | EC50 [24]: > 27.1 µM | selectivity ratio [25]: 2340 | CC50 (MT4): 27.1 µM

Cc1cc(C#N)cc(C)c1Oc1nc(NC2CCN(Cc3ccncc3)CC2)nc2c1CCCC2
EC50 [2]: 0.0086 µM | selectivity ratio [7]: 440 | EC50 [14]: 0.172 µM | IC50 [21]: 0.072 µM | EC50 [24]: 21.7 µM | selectivity ratio [25]: 8750 | CC50 (MT4): 75.8 µM

Cc1cc(C#N)cc(C)c1Oc1nc(NC2CCN(Cc3ccc([N+](=O)[O-])cc3)CC2)nc2c1CCCC2
EC50 [2]: 0.0774 µM | selectivity ratio [7]: 4 | EC50 [14]: 6.9 µM | IC50 [21]: 0.094 µM | EC50 [24]: > 29.1 µM | selectivity ratio [25]: 376 | CC50 (MT4): 29.1 µM
